# High-throughput results as filed in PubChem.
# ATG4B inh = ATG4B (human) cysteine protease inhibition; Q9Y4P1; ATG4B cleavage of LC3-PLA2, NBD-HPC fluorescence, 1 h; inhibition, % at 8.33 µM; 340,000 compounds, 0.51% hits; in the data active means inhibition above about 40%
# MEKK3 PB1 HTS = MEKK3-MEK5 PB1 interaction, increase or decrease; bead-based flow cytometry, Alexa488-MEK5 binding to MEKK3; actives lie on both sides; 0 = blocked by unlabeled MEK5, 100 = vehicle; AID 1529; Q99759; 290,000 compounds, 1.4% hits; binding response (% of control), % at 10 µM;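 active means binding response more than 3 SD above or below the average of its plate-row segment, actives on both sides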;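 further: Alexa488 bead fluorescence after subtracting the streptavidin-only scavenger bead signal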
# MEKK2 mut-MEK5 = signal of MEK5 binding to mutant human MEKK2 PB1 domain; bead flow cytometry, Alexa488-MEK5 binding to MEKK2 mutant; percent response, % at 10 µM; 290,000 compounds, 0.35% hits; in the data active means percent response above about 24%, passing the limit was not always enough
# MEKK2 WT-MEK5 = raises or lowers MEK5 binding to wildtype human MEKK2 PB1 domain | bead flow cytometry, Alexa488-MEK5 binding to MEKK2 WT; actives lie on both sides | binding response (% of control), % at 10 µM | AID 1531 | Q9Y2U5 | 290,000 compounds, 1.1% hits; in the data active means binding response below about 67% or above about 130%
# Dynein cargo inh = blocks dynein driven cargo transport along microtubules. 3617.4 mouse cells, GR-EGFP nuclear translocation imaging; test concentration mostly 20 µM; stimulated with dexamethasone, 1 µM; stronger effect = lower value. z-score, hits read low. 220,000 compounds, 0.47% hits. AID 1381;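 active means plate z-score of nuclear minus cytoplasmic receptor signal below a set negative limit, without overly bright fluorescence or cell loss, cut at about -3.5 in these data, passing the limit was not always enough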;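 further: z-score of nuclear minus cytoplasmic ring GR-EGFP intensity difference per well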
#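 Schedule: 48 h induction, then 1 h compound, then 30 min agonist, 37 °C. Buffer or medium: tetracycline-free induction medium containing charcoal-stripped FBS. Reagent: 1.0 µM final dexamethasone stimulus. Evaluation: nuclear versus cytoplasmic GR-EGFP signal, averaged per well. Signal: high-content fluorescence imaging after fixation.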
# B2AR ag = human beta-2 adrenergic receptor agonism by FAP; Am2.2-beta2AR cells, FAP receptor internalization, flow cytometry; response, % (no concentration beside the values); 340,000 compounds, 0.43% hits; AID 504454;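 active means response above a set limit, near 3 SD of response in nonfluorescent compounds, cut at about 42% in these data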
# Target sequence (P07550 whole entry, looked up): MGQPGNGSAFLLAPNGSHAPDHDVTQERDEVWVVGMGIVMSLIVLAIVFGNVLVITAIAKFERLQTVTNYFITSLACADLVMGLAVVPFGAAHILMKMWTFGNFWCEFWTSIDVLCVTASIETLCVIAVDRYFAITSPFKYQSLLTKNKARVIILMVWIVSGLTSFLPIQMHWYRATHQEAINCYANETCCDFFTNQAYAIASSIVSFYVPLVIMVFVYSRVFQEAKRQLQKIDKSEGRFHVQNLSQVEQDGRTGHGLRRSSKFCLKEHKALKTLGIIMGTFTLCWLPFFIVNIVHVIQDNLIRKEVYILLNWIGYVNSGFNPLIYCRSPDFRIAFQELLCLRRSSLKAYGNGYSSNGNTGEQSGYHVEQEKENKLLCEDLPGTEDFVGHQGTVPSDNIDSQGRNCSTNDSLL
# MEKK2wt confirm = raises or lowers MEK5 binding to wildtype human MEKK2, retest | binding response (% of control), % at 10 µM | shares compounds with MEKK3 PB1 HTS | AID 1892 | 5,900 compounds, 2.4% hits | bead flow cytometry, Alexa488-MEK5 binding to MEKK2 WT; actives lie on both sides; in the data active means binding response below about 16% or above about 210%; inactive means in between
# MEKK2mut confirm = signal of MEK5 binding to mutant human MEKK2, retest | bead flow cytometry, Alexa488-MEK5 binding to MEKK2 mutant | shares compounds with MEKK3 PB1 HTS | percent response, % at 10 µM | AID 1893 | 5,900 compounds, 2% hits; in the data active means percent response mostly above about 71%, no sharp cut-off; inactive means mostly below about 38%;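 further: higher means compound restores mutant binding toward wildtype level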
# MEKK3-MEK5 inh = confirmation of inhibitors of MEK5 binding to human MEKK3; shares compounds with MEKK3 PB1 HTS; bead flow cytometry, Alexa488-MEK5 binding to MEKK3; stronger effect = lower value; binding response (% of control), % at 10 µM; 5,900 compounds, 1.8% hits;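 active means binding response below 72% of control, or above a set upper limit, though filed actives all read lower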
# A number is an active result; - = inactive; . = no result given; ! = not active in a repeat; [ ] = remark or other dose. This is a sample that favours compounds with a hit; in the whole collection about 2.9% have one here.
SMILES,ATG4B inh,MEKK3 PB1 HTS,MEKK2 mut-MEK5,MEKK2 WT-MEK5,Dynein cargo inh,B2AR ag,MEKK2wt confirm,MEKK2mut confirm,MEKK3-MEK5 inh
c1ccc(CSc2nc3ncncc3[nH]2)cc1,-,-,-,-,-,-,.,.,.
O=C(NCc1ccccc1C(F)(F)F)C1CC(c2ccc(C(F)(F)F)cc2)=NO1 (stereo unspecified),-,81.0[inhibitor],-,-,-,-,-,-,-
COc1cc(/C=c2\sc3nc(=O)c(-c4ccccc4)nn3c2=O)ccc1OCCC(C)C,-,140,-,-,-,-,-,-,-
Cc1cc(C(=O)Nc2ccc(N3CCCC3)c(Cl)c2)ccc1[N+](=O)[O-],-,135,-,-,-,-,-,-,-
CCOc1cccc2c1OC(c1cc(OC)c(OC)c(OC)c1)N1N=C(c3ccc(C)o3)CC21 (stereo unspecified),-,15[inhibitor],-,6.0,-,-,-,-,-
CC1CCN(CCCCOc2ccc([N+](=O)[O-])cc2)CC1,-,.,.,.,-,-,.,.,.
Cc1c(CCC(=O)O)c(=O)oc2cc3occ(-c4ccc(F)cc4)c3cc12,-,-,-,-,-,-,.,.,.
C=CCOc1ccc2ccccc2c1/C=N/O,-,-,-,-,-,-,.,.,.
CC1(C)C[C@H]2C3=CCC4[C@@]5(C)CC[C@H](O[C@@H]6O[C@H](C(=O)O)[C@@H](O)[C@H](O)[C@H]6O)[C@@](C)(CO)C5CC[C@@]4(C)[C@]3(C)C[C@H](O)[C@@]2(CO)[C@@H](O)[C@@H]1O (stereo partly specified),-,.,.,.,.,-,.,.,.
CC(C)n1c(SCC(=O)N2c3ccccc3Sc3ccccc32)nc2c1c(=O)n(C)c(=O)n2C,-,1.0[inhibitor],-,-3.0[inhibitor],-,-,-,-,-
COc1ccc(C2CC(c3ccc(C)o3)=NN2C(C)=O)cc1 (stereo unspecified),-,-,-,-,-,-,.,.,.
Cc1cc(NC(=O)COC(=O)COc2ccc3c4c(c(=O)oc3c2)CCC4)no1,-,-,-,-,-,-,.,.,.
CCN(CC(=O)NC1CCCC1)S(=O)(=O)c1ccc(Br)cc1,-,-,-,-,.,-,.,.,.
CCOc1ccc2nc(N(CCCN(C)C)C(=O)c3ccc(S(=O)(=O)N4CCc5ccccc5C4)cc3)sc2c1,-,-,-,168,.,-,-,-,-
CC(C)(C)c1ccc(C(=O)N/N=C2\C3CN4CCN(C3)CC2(c2ccccc2)C4)cc1,-,132,-,-,-,-,-,-,-
O=C(Cc1c[nH]c2ccccc12)N1CCN(S(=O)(=O)c2cccc(Cl)c2Cl)CC1,-,.,.,.,.,-,.,.,.
N=c1c2c(-c3ccccc3)c(-c3ccccc3)n(Cc3ccco3)c2ncn1Cc1ccccc1,-,-,-,156.0,-,-,-,-,-
CCc1nc2ccccc2c(C(=O)OCC(=O)N2CC(C)OC(C)C2)c1C (stereo unspecified),-,.,.,.,.,-,.,.,.
O=C(NC1CC1)C1=C[C@H](c2coc3ccccc3c2=O)C[C@H](OCc2ccc(CO)cc2)O1,-,-,-,-,.,-,.,.,.
CCN1CCN(c2ccc(S(=O)(=O)N3CCCCC3)cc2NC(=O)/C=C/c2ccc(Cl)cc2)CC1,-,.,.,.,.,-,.,.,.
CCN(CC)CCNC(=O)c1ccc(NC(=O)c2ccc(COc3ccccc3)cc2)cc1,-,-,26,162,.,-,-,-,-
Cc1ccc(NC(=O)CNC2CCS(=O)(=O)C2)cc1C (stereo unspecified),-,-,-,-,-,-,.,.,.
COc1ccc(C[C@H]2CN3C(=NC[C@@H]3Cc3ccccc3)N2CCNC(=O)CCC2CCCCC2)cc1,-,-,-,179.0,-,-,-,-,-
CCOC(=O)c1cnc2cc(Cl)c(OC)cc2c1NCC1CCCO1 (stereo unspecified),-,-,-,136.0,-,-,-,-,-
Cc1cc(Nc2ccc(Cl)cc2)nc(-c2ccccc2O)n1,-,-,28,140,.,-,-,-,-
SMILES,ATG4B inh,MEKK3 PB1 HTS,MEKK2 mut-MEK5,MEKK2 WT-MEK5,Dynein cargo inh,B2AR ag,MEKK2wt confirm,MEKK2mut confirm,MEKK3-MEK5 inh
Clc1ccc(-n2cnc3c(Cl)ncnc32)cc1Cl,-,.,.,.,.,-,.,.,.
CCCCN1CC(=O)N2Cc3[nH]c4ccccc4c3C[C@H]2C1=O,-,-,-,-,.,-,.,.,.
O=C(NCCCN1CCN(CCCNC(=O)c2cc([N+](=O)[O-])ccc2Cl)CC1)c1cc([N+](=O)[O-])ccc1Cl,-,-,-,206,-,-,-,79,-
COc1ccc(C2=NO[C@@H]3[C@@H]4C[C@@H]([C@H]5C(=O)N(C)C(=O)[C@@H]45)[C@H]23)cc1,-,153,-,-,-,-,-,-,-
CC(N)C(=O)NC(CO)C(O)C(N)C=O (stereo unspecified),-,.,.,.,.,-,.,.,.
Fc1ccc(NC(=S)NCc2cccnc2)cc1,-,47[inhibitor],-,-,-,-,-,-,-
CCOC(=O)c1ccc(N/C=C\C(=O)c2cccc(OC)c2)cc1,-,201,-,-,-,-,-,-,-
CS(=O)(=O)N1CCN(C(=O)Cc2cccs2)CC1,-,63[inhibitor],-,-,-,-,-,-,-
COc1ccc(CNC(=O)C2CCN(S(=O)(=O)c3ccc4nc5c(c(C(=O)O)c4c3)CC(C)CC5)CC2)cc1 (stereo unspecified),-,-,-,-,.,-,.,.,.
Cn1c(-c2c(N)n(-c3ccccc3)c3nc4ccccc4nc23)nc2ccccc21,-,68.0[inhibitor],-,-,-,-,-,-,-
CCS(=O)(=O)N1N=C(c2ccc(NS(C)(=O)=O)cc2)CC1c1ccccc1 (stereo unspecified),-,32.0[inhibitor],.,.,-,-,-,-,-
Cc1c(C(=O)N/N=C/c2ccc(O)c(Br)c2)sc(N)c1C#N,-,132,-,-,-,-,-,-,-
Cc1cc(C)c(C#N)c(Cl)n1,-,149,-,-,-,-,-,-,-
CCOc1cc(/C=C2\CN(CC)C/C(=C\c3ccc(O)c(OCC)c3)C2=O)ccc1O,-,-,-,-,.,-,.,.,.
Cc1cc(C(=O)CSc2nnnn2-c2ccc(O)cc2)c(C)n1Cc1ccc2c(c1)OCO2,-,-,-,-,-,-,.,.,.
CCOc1ccc(CN2CCN(C(=O)c3cccc4ccccc34)CC2)cc1,-,-,-,-,.,-,.,.,.
